Experimental data as given in PMC3115796 (The Journal of Cell Biology, 2011).
Entries after “also recorded” stand apart in the source; their conditions may differ. One block for each substance: values may come before it. Ends that are not written are not given here.

How the values were obtained:
[1] = test system: SLAIN2 C terminus / full-length CLIP-170; test: GST-SLAIN2 pull-down of CLIPs and full-length CLIP-170; type: binding
[2] = target: T1, CLIPCG1 (first CAP-Gly domain of CLIP-170) (Homo sapiens, UniProt P30622); test: ITC of SLAIN2c with first CAP-Gly domain of CLIP-170; type: binding
T1 sequence (P30622 56-128): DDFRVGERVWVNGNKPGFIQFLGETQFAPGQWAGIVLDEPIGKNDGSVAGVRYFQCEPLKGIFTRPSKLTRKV

[3] = test system: p150CG (CAP-Gly domain of dynactin large subunit p150^Glued); test: ITC of SLAIN2c with CAP-Gly domain of p150Glued; type: binding, human; conditions: ITC in PBS, 25°C
[4] = target: T2, CLIPCG2 (second CAP-Gly domain of CLIP-170) (Homo sapiens, UniProt P30622); test: ITC of SLAIN2c with second CAP-Gly domain of CLIP-170; type: binding
T2 sequence (P30622 210-282): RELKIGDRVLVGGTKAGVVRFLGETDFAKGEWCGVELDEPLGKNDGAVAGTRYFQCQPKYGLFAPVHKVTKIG

[5] = target: T3, CLIPCG12 (both CAP-Gly domains of CLIP-170) (Homo sapiens, UniProt P30622); test: ITC of SLAIN2c with double CAP-Gly construct of CLIP-170; type: binding
T3 sequence (P30622 48-300): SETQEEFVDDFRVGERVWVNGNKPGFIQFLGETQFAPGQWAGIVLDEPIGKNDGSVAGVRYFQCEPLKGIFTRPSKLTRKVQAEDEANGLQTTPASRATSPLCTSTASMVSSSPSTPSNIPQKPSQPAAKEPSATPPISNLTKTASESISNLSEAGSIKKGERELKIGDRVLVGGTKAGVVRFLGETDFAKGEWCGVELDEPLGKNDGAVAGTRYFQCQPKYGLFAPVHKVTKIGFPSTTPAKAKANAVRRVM

SLAIN2 in 3T3 cells = test: siRNA knockdown in mouse 3T3 cells; type: cell-based; conditions: siRNA 5 nM, 72 h
Procedure, shortened: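 Mouse Swiss 3T3 cells were cultured in 45% DME, 45% Ham's F10 and 10% FCS. Cells were blocked in interphase with 2 mM thymidine, added 1 d after transfection, for 2 d.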

Substance: GFP–CLIP-115: full-length rat CLIP-115 [reference compound]
association with SLAIN2 C terminus [1]: associated with the SLAIN2 C terminus

Substance: GSMKDDSWKDGCY-OH [SLAIN2c]
Kd (in words) ([2]; ITC): micromolar range
binding by ITC (in words) [3]: only very weak binding; also recorded: more weakly than the two CAP-Gly domains of CLIP-170
Kd (in words) ([4]; ITC): micromolar range
Kd (in words) [5]: comparable

Substance: SLAIN2 siRNA#2: siRNA target sequence 5′-CUCUAUAGAUAGUGAGUUA-3′ (chemistry not given here)
depletion of SLAIN2 (SLAIN2 in 3T3 cells): efficiently deplete SLAIN2

binding by ITC (in words) ([2]; ITC in PBS, 25°C): abrogates binding
binding by ITC (in words) ([4]; ITC in PBS, 25°C): abrogates binding
Substance: SLAIN2c-W576A (GSMKDDSAKDGCY)
